Experimental data published in ChEMBL document CHEMBL4613249, “Serendipitous Discovery of Leucine and Methionine Depletion Agents during the Search for Polyamine Transport Inhibitors” (J Med Chem, 2020).
The source made the active and inactive calls.

What was measured:
[1] = tested on: L3.6pl; assay: Effect on polyamine level in human L3.6PL cells assessed as phenylalanine level per mg protein in supernatant at 2 uM measured after 72 hrs in presence of amine oxidase suppressor aminoguanidine by LCMS analysis (reference value: 14299 +/- 7194 pmol/mg); format: functional
[2] = target: Large neutral amino acids transporter small subunit 1 (Homo sapiens) (UniProt Q01650); assay: Inhibition of LAT1-mediated [3H]-leucine uptake in human L3.6PL cells measured after 2 mins by scintillation counting analysis; format: cell-based
Sequence of Large neutral amino acids transporter small subunit 1 (Homo sapiens) (Q01650 whole entry): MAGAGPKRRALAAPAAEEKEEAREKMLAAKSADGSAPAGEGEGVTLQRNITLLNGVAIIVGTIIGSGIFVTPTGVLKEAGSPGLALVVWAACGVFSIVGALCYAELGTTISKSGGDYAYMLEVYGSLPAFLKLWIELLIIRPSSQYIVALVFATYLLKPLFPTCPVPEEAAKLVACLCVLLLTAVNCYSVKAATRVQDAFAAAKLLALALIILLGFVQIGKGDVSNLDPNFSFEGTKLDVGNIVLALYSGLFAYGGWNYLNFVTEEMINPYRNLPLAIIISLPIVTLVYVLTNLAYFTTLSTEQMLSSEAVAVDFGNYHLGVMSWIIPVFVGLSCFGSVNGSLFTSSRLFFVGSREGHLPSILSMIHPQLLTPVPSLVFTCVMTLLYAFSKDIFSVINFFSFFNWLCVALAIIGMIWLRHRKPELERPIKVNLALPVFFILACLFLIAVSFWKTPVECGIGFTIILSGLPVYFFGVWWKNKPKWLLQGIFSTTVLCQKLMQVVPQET

[3] = tested on: L3.6pl; assay: Cytotoxicity against human L3.6PL cells assessed as reduction in cell viability measured after 72 hrs by MTS assay; format: cell-based
Outline: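 L3.6pl cells, 500 cells/well in RPMI 1640 with 10% FBS and 250 μM aminoguanidine, plated overnight. Compound in PBS added, then 72 h at 37°C. MTS absorbance at 490 nm. IC50 is the dose giving 50% relative growth versus untreated control. Run twice in triplicate.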

[4] = target: Large neutral amino acids transporter small subunit 1 (Homo sapiens) (UniProt Q01650); assay: Inhibition of LAT1-mediated amino acid transport in human L3.6PL cells assessed as reduction in intracellular leucine level by measuring leucine level per mg protein in cell lysate at 5 uM measured after 72 hrs by LCMS analysis (reference value: 232 +/- 10 pmol/mg); format: cell-based
Outline: (§1)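 L3.6pl cells (50,000 cells/mL, 10 mL, 1 mM aminoguanidine) were seeded in poly-lysine-treated 9 cm dishes and incubated overnight at 37°C. They were then dosed with compound at 2, 5 or 7 μM from PBS stocks (2, 5, 7 mM) and incubated 72 h. Runs were done in triplicate, with amino acid levels per mg protein.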

[5] = tested on: L3.6pl; assay: Effect on polyamine level in human L3.6PL cells assessed as decrease in intracellular putrescine level at 1 uM measured after 72 hrs in presence of amine oxidase suppressor aminoguanidine and Ant-44 by LCMS analysis; format: functional, cell-based
Outline: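 L3.6pl cells dosed with Ant-44 fixed at 2 μM plus increasing compound for 72 h at 37°C. Intracellular polyamines and Ant-44 given as nmol/mg protein, in duplicate, with a parallel untreated control.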

[6] = target: Large neutral amino acids transporter small subunit 1 (Homo sapiens) (UniProt Q01650); assay: Inhibition of LAT1-mediated amino acid transport in human L3.6PL cells assessed as reduction in intracellular methionine level by measuring methionine level per mg protein in cell lysate at 2 uM measured after 72 hrs by LCMS analysis (reference value: 167 +/- 67 pmol/mg); format: cell-based; outline: as §1
[7] = tested on: L3.6pl; assay: Effect on polyamine level in human L3.6PL cells assessed as arginine level per mg protein in supernatant at 2 uM measured after 72 hrs in presence of amine oxidase suppressor aminoguanidine by LCMS analysis (reference value: 22121 +/- 10585 pmol/mg); format: functional
[8] = tested on: L3.6pl; assay: Effect on polyamine level in human L3.6PL cells assessed as intracellular putrescine level at 7 uM measured after 72 hrs in presence of amine oxidase suppressor aminoguanidine by LCMS analysis relative to control; format: functional; settings: in the assay text read “by N-dansylation and HPLC analysis” for “by LCMS analysis”
Outline: (§2)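 L3.6pl cells, 50,000 cells/mL in 10 mL per Petri dish with 1 mM aminoguanidine, plated overnight. Dosed with compound at 2, 5 or 7 μM from PBS stocks, then 72 h at 37°C. Intracellular polyamines measured by N-dansylation and HPLC, in duplicate, as nmol/mg protein against a parallel untreated control.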

[9] = target: Large neutral amino acids transporter small subunit 1 (Homo sapiens) (UniProt Q01650); assay: Induction of LAT1-mediated polyamine efflux in human L3.6PL cells assessed as increase in [3H]leucine efflux at 60 uM measured after 30 mins at 37 degC in presence of LAT1 inhibitor JPH-203 by scintillation counting method; format: cell-based
[10] = tested on: L3.6pl; assay: Effect on polyamine level in human L3.6PL cells assessed as putrescine level per mg protein in supernatant at 5 uM measured after 72 hrs in presence of amine oxidase suppressor aminoguanidine by LCMS analysis (reference value: 977 +/- 522 pmol/mg); format: functional
[11] = tested on: CHO-K1; assay: Induction of polyamine efflux in aminoguanidine pretreated CHOK1 cells assessed as reduction in cell viability measured after 72 hrs in presence of spermine by MTS assay; format: ADME, cell-based, Cricetulus griseus; settings: chinese hamster, cho-k1, 72 h
[12] = tested on: L3.6pl; assay: Effect on polyamine level in human L3.6PL cells assessed as agmatine level per mg protein in supernatant at 5 uM measured after 72 hrs in presence of amine oxidase suppressor aminoguanidine by LCMS analysis (reference value: 101 pmol/mg); format: functional
[13] = tested on: CHO-K1; assay: Potentiation of 0.5 uM N-(anthracenylmethyl) homospermidine-induced toxicity in CHOK1 cells assessed as increase in Ant-44-induced reduction in cell growth measured after 48 hrs in presence of amine oxidase suppressor aminoguanidine by MTS assay; format: functional, cell-based; settings: Cricetulus griseus
Outline: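 CHO K1 cells were pretreated 24 h with 1 mM aminoguanidine, then given fixed Ant-44 (0.5 μM) plus increasing compound (up to 5 μM) for 48 h at 37°C. MTS growth was read, with EC50 defined as the dose halving growth relative to Ant-44 alone. Runs were done twice in triplicate, with SD.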

[14] = target: Large neutral amino acids transporter small subunit 1 (Homo sapiens) (UniProt Q01650); assay: Inhibition of LAT1-mediated amino acid transport in human L3.6PL cells assessed as reduction in intracellular methionine level measured after 72 hrs by LCMS analysis; format: cell-based; outline: as §1
[15] = tested on: L3.6pl; assay: Induction of polyamine import in human L3.6PL cells assessed as increase in intracellular Ant-44 uptake by measuring Ant-44 level per protein at 1 measured up to 72 hrs in presence of amine oxidase suppressor aminoguanidine by LCMS analysis (reference value: 2.15 +/- 0.1 nmol/mg); format: functional
[16] = tested on: L3.6pl; assay: Effect on polyamine level in human L3.6PL cells assessed as decrease in intracellular spermidine level at 2 to 7 uM measured after 72 hrs in presence of amine oxidase suppressor aminoguanidine by LCMS analysis; format: functional, cell-based; settings: in the assay text read “by N-dansylation and HPLC analysis” for “by LCMS analysis”; outline: as §2
[17] = tested on: L3.6pl; assay: Effect on polyamine level in human L3.6PL cells assessed as change in putrescine level at 2 to 7 uM measured after 72 hrs in presence of amine oxidase suppressor aminoguanidine by LCMS analysis; format: functional, cell-based; settings: in the assay text read “by N-dansylation and HPLC analysis” for “by LCMS analysis”; outline: as §2
[18] = tested on: L3.6pl; assay: Effect on polyamine level in human L3.6PL cells assessed as agmatine level per mg protein in supernatant at 2 uM measured after 72 hrs in presence of amine oxidase suppressor aminoguanidine by LCMS analysis (reference value: 101 pmol/mg); format: functional
[19] = tested on: L3.6pl; assay: Effect on polyamine level in human L3.6PL cells assessed as arginine level per mg protein in supernatant at 5 uM measured after 72 hrs in presence of amine oxidase suppressor aminoguanidine by LCMS analysis (reference value: 22121 +/- 10585 pmol/mg); format: functional
[20] = tested on: CHO-K1; assay: Inhibition of polyamine transporter in DFMO-treated CHOK1 cells assessed as prevention of spermidine entry into cells by measuring rescue of DFMO-induced reduction in cell growth at 1 to 6 uM measured after 48 hrs in presence of amine oxidase suppressor aminoguanidine by MTS assay; format: cell-based; settings: Cricetulus griseus
Outline: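 CHO K1 cells (1000 cells/well) were pre-incubated 24 h with 1 mM aminoguanidine. They were then given fixed DFMO (4.2 mM) and spermidine (1 μM) plus increasing compound doses for 48 h at 37°C. EC50 is the concentration bringing MTS relative growth halfway between the DFMO+Spd and DFMO-only controls. Runs were done twice in triplicate, with SD.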

- inhibition [2]: inactive
- Activity [4]: 94 pmol/mg
- Activity [6]: 226 pmol/mg
- Activity [9]: inactive
- inhibition [14]: Dose-dependent effect
SMILES: CC(C)CCN1CCN([C@@H](CNCc2ccccc2)CC2CCCCC2)C[C@@H]1CC(C)C
- Activity [1]: 11954 pmol/mg
- IC50 [3]: 5900 nM
- Activity [5]: Active
- Activity [7]: 18396 pmol/mg
- Activity [8]: 83%
- Activity [10]: 2224 pmol/mg
- Activity [11]: Active
- Activity [12]: 485 pmol/mg
- Activity [13]: Dose-dependent effect
- EC50 ([13]; CHO-K1, 48 h): 60 nM
- Activity [15]: 2.08 nmol/mg
- Activity [16]: Active
- Activity [17]: inactive
- Activity [18]: 297 pmol/mg
- Activity [19]: 43243 pmol/mg
- inhibition [20]: inactive
